Columns and labels:
[1] = target: Mitogen-activated protein kinase 9 (Homo sapiens) (UniProt P45984); experiment: Inhibition of full length human JNK2 assessed as enzyme activity at 10 uM by KINOMEScan assay; set-up: scale not given: the % may be the effect or the level left
How it was run: (§1)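 Competition binding screen on a 100-kinase KINOMEscan panel, compound tested at a single 10 μM concentration. Primary binding read-out expressed as % Ctrl = (test compound signal − positive control signal)/(negative control signal − positive control signal) × 100, with lower values meaning stronger binding.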

[2] = target: Ephrin type-A receptor 2 (Homo sapiens) (UniProt P29317); experiment: Inhibition of human EPHA2 (593 to 891 amino acid residues) assessed as enzyme activity at 10 uM by KINOMEScan assay expressed in bacterial system assessed as enzyme activity at 10 uM by KINOMEScan assay; set-up: scale not given: the % may be the effect or the level left
How it was run: (§2)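 Commercial KINOMEscan binding panel of 100 kinases, test compound at 10 μM. Results are primary-screen binding interactions expressed as % Ctrl = (test compound signal − positive control signal)/(negative control signal − positive control signal) × 100. Lower % Ctrl means stronger binding.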

[3] = target: Tyrosine-protein kinase JAK2 (Homo sapiens) (UniProt O60674); experiment: Inhibition of human JAK2 JH1 catalytic domain (829 to 1132 amino acid residues) assessed as enzyme activity at 10 uM by KINOMEScan assay; set-up: scale not given: the % may be the effect or the level left; how it was run: as §1
[4] = target: Receptor tyrosine-protein kinase erbB-2 (Homo sapiens) (UniProt P04626); experiment: Inhibition of human ERBB2 (646 to 1225 amino acid residues) assessed as enzyme activity at 10 uM by KINOMEScan assay; set-up: scale not given: the % may be the effect or the level left; how it was run: as §1
[5] = target: Serine/threonine-protein kinase PAK 4 (Homo sapiens) (UniProt O96013); experiment: Inhibition of human PAK4 (144 to 438 amino acid residues) expressed in bacterial system assessed as enzyme activity at 10 uM by KINOMEScan assay; set-up: scale not given: the % may be the effect or the level left
How it was run: (§3)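 Single-concentration competition binding screen (KINOMEscan) across a 100-kinase panel at 10 μM. Primary binding read-out is reported as % of control: (test signal − positive-control signal)/(negative-control signal − positive-control signal) × 100. Lower values indicate stronger binding.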

[6] = target: Serine/threonine-protein kinase STK11 (Homo sapiens) (UniProt Q15831); experiment: Inhibition of full length human LKB1 expressed in bacterial system assessed as enzyme activity at 10 uM by KINOMEScan assay; set-up: scale not given: the % may be the effect or the level left; how it was run: as §2
[7] = target: Proto-oncogene tyrosine-protein kinase Src (Homo sapiens) (UniProt P12931); experiment: Inhibition of human SRC (240 to 536 amino acid residues) expressed in bacterial system assessed as enzyme activity at 10 uM by KINOMEScan assay; set-up: scale not given: the % may be the effect or the level left; how it was run: as §3
[8] = target: SRSF protein kinase 3 (Homo sapiens) (UniProt Q9UPE1); experiment: Inhibition of human SRPK3 (41 to 567 amino acid residues) expressed in bacterial system assessed as enzyme activity at 10 uM by KINOMEScan assay; set-up: scale not given: the % may be the effect or the level left; how it was run: as §3
Sequence of SRSF protein kinase 3 (Homo sapiens) (Q9UPE1 whole entry, the tested form may be a part): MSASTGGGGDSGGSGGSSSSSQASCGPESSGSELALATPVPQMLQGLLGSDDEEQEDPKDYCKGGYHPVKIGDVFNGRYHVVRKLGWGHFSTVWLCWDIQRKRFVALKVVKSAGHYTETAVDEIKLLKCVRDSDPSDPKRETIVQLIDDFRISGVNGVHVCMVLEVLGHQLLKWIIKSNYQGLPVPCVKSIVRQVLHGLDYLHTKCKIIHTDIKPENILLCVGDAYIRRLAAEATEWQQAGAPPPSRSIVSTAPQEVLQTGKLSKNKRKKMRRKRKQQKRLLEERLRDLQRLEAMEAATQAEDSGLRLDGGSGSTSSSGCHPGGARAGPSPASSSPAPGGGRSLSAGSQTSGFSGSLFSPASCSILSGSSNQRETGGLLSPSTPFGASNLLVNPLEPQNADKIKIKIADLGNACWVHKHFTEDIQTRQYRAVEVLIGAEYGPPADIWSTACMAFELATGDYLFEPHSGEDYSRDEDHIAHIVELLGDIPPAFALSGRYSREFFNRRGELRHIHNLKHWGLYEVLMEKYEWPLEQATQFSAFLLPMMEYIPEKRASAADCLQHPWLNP

[9] = target: Epidermal growth factor receptor (Homo sapiens) (UniProt P00533); experiment: Inhibition of human EGFR (669 to 1011 amino acid residues) assessed as enzyme activity at 10 uM by KINOMEScan assay expressed in bacterial system assessed as enzyme activity at 10 uM by KINOMEScan assay; set-up: scale not given: the % may be the effect or the level left; how it was run: as §2
Sequence of Epidermal growth factor receptor (Homo sapiens) (P00533 whole entry, the tested form may be a part): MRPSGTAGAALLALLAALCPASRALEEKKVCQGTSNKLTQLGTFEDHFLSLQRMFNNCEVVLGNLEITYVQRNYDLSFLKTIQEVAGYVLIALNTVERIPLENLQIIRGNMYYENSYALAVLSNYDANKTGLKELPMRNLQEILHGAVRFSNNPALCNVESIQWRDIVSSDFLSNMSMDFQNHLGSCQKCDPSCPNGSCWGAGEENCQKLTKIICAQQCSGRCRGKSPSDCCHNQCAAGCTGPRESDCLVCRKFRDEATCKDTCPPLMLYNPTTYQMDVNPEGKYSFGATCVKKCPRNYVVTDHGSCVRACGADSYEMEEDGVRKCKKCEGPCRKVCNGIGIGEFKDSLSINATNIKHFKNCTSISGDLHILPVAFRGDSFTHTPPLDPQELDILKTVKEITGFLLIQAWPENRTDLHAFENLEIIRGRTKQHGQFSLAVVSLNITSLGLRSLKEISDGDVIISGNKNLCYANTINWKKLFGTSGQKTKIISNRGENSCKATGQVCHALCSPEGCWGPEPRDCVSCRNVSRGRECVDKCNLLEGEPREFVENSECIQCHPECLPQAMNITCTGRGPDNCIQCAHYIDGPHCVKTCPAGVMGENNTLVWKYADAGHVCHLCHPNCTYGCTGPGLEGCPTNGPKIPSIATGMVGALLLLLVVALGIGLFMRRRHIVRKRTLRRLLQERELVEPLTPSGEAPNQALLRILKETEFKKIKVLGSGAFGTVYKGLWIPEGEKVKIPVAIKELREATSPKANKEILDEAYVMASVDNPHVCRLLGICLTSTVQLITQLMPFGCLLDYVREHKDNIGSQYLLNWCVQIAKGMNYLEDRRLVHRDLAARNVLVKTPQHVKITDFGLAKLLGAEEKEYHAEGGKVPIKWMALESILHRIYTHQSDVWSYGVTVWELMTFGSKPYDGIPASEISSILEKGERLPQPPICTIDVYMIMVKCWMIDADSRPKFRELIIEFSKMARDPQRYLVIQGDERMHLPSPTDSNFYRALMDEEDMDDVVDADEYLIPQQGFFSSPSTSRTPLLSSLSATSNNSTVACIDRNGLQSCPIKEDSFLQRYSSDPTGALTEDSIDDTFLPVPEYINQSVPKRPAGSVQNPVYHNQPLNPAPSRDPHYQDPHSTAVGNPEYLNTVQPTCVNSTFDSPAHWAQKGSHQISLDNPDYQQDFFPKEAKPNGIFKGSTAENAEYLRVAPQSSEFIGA

[10] = test system: Mast/stem cell growth factor receptor Kit (Homo sapiens), P10721 [V559D,T670I]; experiment: Inhibition of human KIT V559D/T670I mutant (545 to 952 amino acid residues) expressed in bacterial system assessed as enzyme activity at 10 uM by KINOMEScan assay; set-up: scale not given: the % may be the effect or the level left; how it was run: as §2
[11] = target: Inhibitor of nuclear factor kappa-B kinase subunit alpha (Homo sapiens) (UniProt O15111); experiment: Inhibition of full length human IKK-alpha assessed as enzyme activity at 10 uM by KINOMEScan assay; set-up: scale not given: the % may be the effect or the level left; how it was run: as §1
Sequence of Inhibitor of nuclear factor kappa-B kinase subunit alpha (Homo sapiens) (O15111 whole entry, the tested form may be a part): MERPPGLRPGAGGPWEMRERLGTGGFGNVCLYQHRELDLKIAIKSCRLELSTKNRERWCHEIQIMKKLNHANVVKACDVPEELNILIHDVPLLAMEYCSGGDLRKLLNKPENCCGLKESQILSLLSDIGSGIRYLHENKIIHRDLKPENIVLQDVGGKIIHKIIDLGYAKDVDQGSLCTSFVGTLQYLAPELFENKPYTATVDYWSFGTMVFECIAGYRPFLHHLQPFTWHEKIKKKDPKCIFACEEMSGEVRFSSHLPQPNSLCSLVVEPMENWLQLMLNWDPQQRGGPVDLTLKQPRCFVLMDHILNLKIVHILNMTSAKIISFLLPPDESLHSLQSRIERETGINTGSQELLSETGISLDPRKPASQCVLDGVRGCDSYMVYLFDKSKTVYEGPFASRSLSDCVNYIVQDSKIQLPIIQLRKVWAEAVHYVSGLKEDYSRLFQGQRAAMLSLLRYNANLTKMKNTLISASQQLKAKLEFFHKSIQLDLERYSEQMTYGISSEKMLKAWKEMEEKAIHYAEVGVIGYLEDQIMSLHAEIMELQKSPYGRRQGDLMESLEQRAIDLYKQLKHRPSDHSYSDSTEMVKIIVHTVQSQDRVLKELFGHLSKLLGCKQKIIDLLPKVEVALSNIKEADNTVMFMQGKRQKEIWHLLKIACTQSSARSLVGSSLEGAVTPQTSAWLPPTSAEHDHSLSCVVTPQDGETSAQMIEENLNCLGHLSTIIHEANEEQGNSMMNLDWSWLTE

[12] = target: Mitogen-activated protein kinase kinase kinase 4 (Homo sapiens) (UniProt Q9Y6R4); experiment: Inhibition of human MAP3K4 (1319 to 1608 amino acid residues) expressed in bacterial system assessed as enzyme activity at 10 uM by KINOMEScan assay; set-up: scale not given: the % may be the effect or the level left; how it was run: as §2
[13] = target: Mitogen-activated protein kinase 11 (Homo sapiens) (UniProt Q15759); experiment: Inhibition of full length human p38-beta expressed in bacterial system assessed as enzyme activity at 10 uM by KINOMEScan assay; set-up: scale not given: the % may be the effect or the level left; how it was run: as §1
Sequence of Mitogen-activated protein kinase 11 (Homo sapiens) (Q15759 whole entry, the tested form may be a part, canonical isoform): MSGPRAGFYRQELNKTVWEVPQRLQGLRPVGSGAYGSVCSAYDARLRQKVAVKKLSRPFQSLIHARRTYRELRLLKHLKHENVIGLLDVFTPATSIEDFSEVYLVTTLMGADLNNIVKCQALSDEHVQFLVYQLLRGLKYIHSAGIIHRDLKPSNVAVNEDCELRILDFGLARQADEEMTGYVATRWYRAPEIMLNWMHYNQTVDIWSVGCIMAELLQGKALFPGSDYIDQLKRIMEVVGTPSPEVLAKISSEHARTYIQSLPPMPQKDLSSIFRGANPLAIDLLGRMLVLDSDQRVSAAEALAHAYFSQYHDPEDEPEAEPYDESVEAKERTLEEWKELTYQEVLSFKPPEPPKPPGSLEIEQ

[14] = target: Phosphatidylinositol 4,5-bisphosphate 3-kinase catalytic subunit alpha isoform (Homo sapiens) (UniProt P42336); experiment: Inhibition of human PIK3CA (108 to 1068 amino acid residues) assessed as enzyme activity at 10 uM by KINOMEScan assay; set-up: scale not given: the % may be the effect or the level left; how it was run: as §3
[15] = target: Cyclin-dependent kinase 2 (Homo sapiens) (UniProt P24941); experiment: Inhibition of full length human CDK2 expressed in bacterial system assessed as enzyme activity at 10 uM by KINOMEScan assay; set-up: scale not given: the % may be the effect or the level left; how it was run: as §1
[16] = target: Tyrosine-protein kinase ABL1 (Homo sapiens) (UniProt P00519); experiment: Inhibition of human ABL1 kinase phosphorylation (229 to 512 amino acid residues) assessed as enzyme activity at 10 uM by KINOMEScan assay; set-up: scale not given: the % may be the effect or the level left; how it was run: as §1
[17] = target: Death-associated protein kinase 1 (Homo sapiens) (UniProt P53355); experiment: Share of MOE computational kinase hits for DAPK
[18] = target: Serine/threonine-protein kinase ULK2 (Homo sapiens) (UniProt Q8IYT8); experiment: Inhibition of human ULK2 (1 to 301 amino acid residues) assessed as enzyme activity at 10 uM by KINOMEScan assay; set-up: scale not given: the % may be the effect or the level left; how it was run: as §3
[19] = target: RAC-alpha serine/threonine-protein kinase (Homo sapiens) (UniProt P31749); experiment: Inhibition of human Akt1 expressed in bacterial system assessed as enzyme activity at 10 uM by KINOMEScan assay; set-up: scale not given: the % may be the effect or the level left; how it was run: as §2
[20] = target: Tyrosine-protein kinase receptor UFO (Homo sapiens) (UniProt P30530); experiment: Inhibition of human AXL (497 to 821 amino acid residues) assessed as enzyme activity at 10 uM by KINOMEScan assay expressed in bacterial system assessed as enzyme activity at 10 uM by KINOMEScan assay; set-up: scale not given: the % may be the effect or the level left
Sequence of Tyrosine-protein kinase receptor UFO (Homo sapiens) (P30530 whole entry, the tested form may be a part): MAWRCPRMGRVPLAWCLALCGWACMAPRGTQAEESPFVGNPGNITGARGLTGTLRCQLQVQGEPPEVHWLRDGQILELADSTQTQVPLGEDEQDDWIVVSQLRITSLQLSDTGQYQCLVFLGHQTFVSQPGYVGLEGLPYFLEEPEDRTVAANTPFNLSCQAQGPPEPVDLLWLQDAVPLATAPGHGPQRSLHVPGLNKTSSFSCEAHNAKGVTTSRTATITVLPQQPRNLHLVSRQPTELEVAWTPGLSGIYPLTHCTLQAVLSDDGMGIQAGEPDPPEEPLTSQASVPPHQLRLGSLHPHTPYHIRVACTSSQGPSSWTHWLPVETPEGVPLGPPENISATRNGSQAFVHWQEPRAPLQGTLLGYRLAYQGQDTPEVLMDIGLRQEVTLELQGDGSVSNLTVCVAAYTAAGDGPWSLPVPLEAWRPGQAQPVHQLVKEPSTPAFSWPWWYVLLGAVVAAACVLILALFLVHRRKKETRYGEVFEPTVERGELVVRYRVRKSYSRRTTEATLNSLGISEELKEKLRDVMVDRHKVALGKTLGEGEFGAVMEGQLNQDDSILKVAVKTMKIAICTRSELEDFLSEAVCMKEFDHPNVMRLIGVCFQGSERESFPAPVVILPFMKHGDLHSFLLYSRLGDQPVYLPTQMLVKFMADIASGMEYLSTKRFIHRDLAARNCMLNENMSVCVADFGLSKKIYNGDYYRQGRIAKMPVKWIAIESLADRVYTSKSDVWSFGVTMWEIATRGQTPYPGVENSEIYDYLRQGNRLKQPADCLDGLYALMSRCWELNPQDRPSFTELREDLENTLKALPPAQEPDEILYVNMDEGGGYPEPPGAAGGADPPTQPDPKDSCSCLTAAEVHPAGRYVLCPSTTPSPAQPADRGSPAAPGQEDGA
How it was run: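 Commercial KINOMEscan binding screen across a 100-kinase panel, test compound at 10 μM. Primary-screen binding interactions reported as % Ctrl = (test compound signal − positive control signal)/(negative control signal − positive control signal) × 100. Lower values indicate stronger hits.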

[21] = target: Glycogen synthase kinase-3 beta (Homo sapiens) (UniProt P49841); experiment: Inhibition of full length human GSK3B assessed as enzyme activity at 10 uM by KINOMEScan assay; set-up: scale not given: the % may be the effect or the level left; how it was run: as §1
[22] = target: Mitogen-activated protein kinase kinase kinase 9 (Homo sapiens) (UniProt P80192); experiment: Inhibition of human MLK1 (88 to 426 amino acid residues) expressed in bacterial system assessed as enzyme activity at 10 uM by KINOMEScan assay; set-up: scale not given: the % may be the effect or the level left; how it was run: as §1
Sequence of Mitogen-activated protein kinase kinase kinase 9 (Homo sapiens) (P80192 whole entry, looked up, the tested form may be a part): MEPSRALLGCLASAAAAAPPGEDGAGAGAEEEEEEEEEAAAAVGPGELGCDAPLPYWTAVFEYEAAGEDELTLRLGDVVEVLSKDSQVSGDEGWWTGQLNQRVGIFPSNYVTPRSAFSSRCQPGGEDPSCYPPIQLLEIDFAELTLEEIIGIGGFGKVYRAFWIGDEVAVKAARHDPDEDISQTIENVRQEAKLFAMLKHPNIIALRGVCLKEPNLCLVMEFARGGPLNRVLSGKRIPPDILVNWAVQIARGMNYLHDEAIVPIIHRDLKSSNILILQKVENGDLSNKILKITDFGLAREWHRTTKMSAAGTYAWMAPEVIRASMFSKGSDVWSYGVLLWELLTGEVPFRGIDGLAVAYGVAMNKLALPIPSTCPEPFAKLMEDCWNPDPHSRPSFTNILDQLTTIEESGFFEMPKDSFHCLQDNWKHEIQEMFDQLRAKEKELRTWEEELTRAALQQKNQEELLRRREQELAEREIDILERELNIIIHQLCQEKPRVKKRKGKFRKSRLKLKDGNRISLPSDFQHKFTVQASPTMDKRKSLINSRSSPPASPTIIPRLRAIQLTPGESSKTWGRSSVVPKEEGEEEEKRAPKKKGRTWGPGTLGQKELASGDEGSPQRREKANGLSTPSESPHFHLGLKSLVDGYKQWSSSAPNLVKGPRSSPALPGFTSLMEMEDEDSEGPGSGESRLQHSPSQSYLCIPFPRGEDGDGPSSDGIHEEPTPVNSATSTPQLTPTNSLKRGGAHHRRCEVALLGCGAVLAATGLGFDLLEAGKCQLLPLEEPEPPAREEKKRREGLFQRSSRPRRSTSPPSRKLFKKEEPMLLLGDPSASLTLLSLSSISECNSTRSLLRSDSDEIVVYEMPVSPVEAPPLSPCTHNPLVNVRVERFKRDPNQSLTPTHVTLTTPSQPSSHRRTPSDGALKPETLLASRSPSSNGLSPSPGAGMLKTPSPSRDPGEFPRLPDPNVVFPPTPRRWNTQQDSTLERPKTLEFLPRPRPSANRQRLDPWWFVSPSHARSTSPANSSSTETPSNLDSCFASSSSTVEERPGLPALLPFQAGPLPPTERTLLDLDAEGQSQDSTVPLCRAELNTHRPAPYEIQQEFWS

[23] = target: Casein kinase II (Homo sapiens) (UniProt P67870+P68400+P19784); experiment: Share of MOE computational kinase hits for CK2
[24] = target: 3-phosphoinositide-dependent protein kinase 1 (Homo sapiens) (UniProt O15530); experiment: Inhibition of full length human PDPK1 expressed in bacterial system assessed as enzyme activity at 10 uM by KINOMEScan assay; set-up: scale not given: the % may be the effect or the level left; how it was run: as §1
[25] = target: Activin receptor type-1B (Homo sapiens) (UniProt P36896); experiment: Inhibition of human ACVR1B (187 to 505 amino acid residues) expressed in bacterial system assessed as enzyme activity at 10 uM by KINOMEScan assay; set-up: scale not given: the % may be the effect or the level left; how it was run: as §1

Work on O=C1C2=C(C(=O)c3c(O)ccc(O)c31)[C@@H](O)[C@@H](O)[C@@H](O)C2 yielded an Activity [1] of 84%, an Activity [2] of 100% and an Activity [3] of 94%. For the same compound, the Activity [4] was 93%, the Activity [5] was 91% and the Activity [6] was 100%. For the same compound, the Activity [7] was 91%, the Activity [8] was 93% and the Activity [9] was 88%. The Activity [10] was 86%, the Activity [11] was 87% and the Activity [12] was 100%. For the same compound, the Activity [13] was 92%, the Activity [14] was 99% and the Activity [15] was 92%. For the same compound, the Activity [16] was 88%, the % of MOE kinase hits [17] was 7% and the Activity [18] was 88%. The Activity [19] was 100%, the Activity [20] was 100% and the Activity [21] was 85%. It also gave an Activity [22] of 99%, a % of MOE kinase hits [23] of 43% and an Activity [24] of 87%. For the same compound, the Activity [25] was 90%.

Source: ChEMBL document CHEMBL3808372, “Identification of quinones as novel PIM1 kinase inhibitors” (Bioorg Med Chem Lett, 2016)
